“Also recorded” adds a separate entry of the source.
Tests used:
mVDAC1 N207R = mVDAC1 N207R (Mus musculus, UniProt Q60932, N220R); assay: Thermal denaturation; assay type: binding; details: small molecule 1 mM in DMF; mean ± SEM n=3
Outline: (§1)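 Wild-type or mutant refolded mVDAC1 (0.9 mg/ml final in 20 mM Tris-HCl, 50 mM NaCl, 0.1% LDAO, pH 8.0) was pretreated 1 h at 4°C with 1 mM test compound or 0.5% DMF. It was heated in capillaries from 35 to 95°C at 30°C/min while tryptophan fluorescence was read at 330/350 nm. Ti was the first-derivative maximum of F350/F330, checked by Hill fit. ΔTi was treated versus untreated, with ≥3 repeats.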

mVDAC1 wild-type [1] = target: T1, mVDAC1 wild-type (Mus musculus, UniProt Q60932); assay: Fluorescence polarization NADH competition assay; assay type: binding
Outline: (§2)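 This is an FP competition assay. Refolded, SEC-purified recombinant mVDAC1 (7 μM) was preloaded with 5 μM NADH and titrated with increasing test compound. Buffer was 20 mM Tris, 50 mM NaCl, 0.1% LDAO, pH 8.0. FP was computed from parallel and perpendicular intensities. Apparent KD came from a Hill fit of FP against compound concentration, run in triplicate.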

mVDAC1 N238K [2] = target: T2, mVDAC1 N238K (Mus musculus, UniProt Q60932, N251K); assay: Fluorescence polarization NADH competition assay; assay type: binding
Outline: as §2

mVDAC1 wild-type [3] = target: T1, mVDAC1 wild-type; assay: Thermal denaturation; assay type: binding; details: mean ± SEM n=3; for Temperature denaturation inflection point (Ti) shift: mVDAC1 0.9 mg/mL in LDAO, VA molecule 1 mM vs DMF 0.5%; for Inflection temperature T(i), WT: small molecule 1 mM in DMF
Outline: as §1

mVDAC1 K236A [4] = target: T3, mVDAC1 K236A (Mus musculus, UniProt Q60932, K249A); assay: Thermal denaturation; assay type: binding; details: small molecule 1 mM in DMF; mean ± SEM n=3
Outline: as §1

mVDAC1 F18A = mVDAC1 F18A (Mus musculus, UniProt Q60932, F31A); assay: Thermal denaturation; assay type: binding; details: small molecule 1 mM in DMF; mean ± SEM n=3
Outline: as §1

NIH-3T3 = assay: Cell viability MTT assay; assay type: cell-based; details: Mus musculus, NIH3T3, 48 h, read-out: Half the effective dose (EC50), cell viability
Outline: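 NIH-3T3 kept in high-glucose DMEM with 10% calf serum and penicillin/streptomycin at 37°C, 5% CO₂, used at 70–80% confluency. Seeded 10.000 cells/well, treated 24 h later with a concentration range of test compound for 48 h. MTT added (final 5 mg/ml), 3 h at 37°C, formazan dissolved in DMSO, absorbance 590 nm. n = 3, mean ± SEM; EC50 by nonlinear regression.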

mVDAC1 = mVDAC1 (Mus musculus, UniProt Q60932); assay: 19F NMR protein-ligand interaction experiment; assay type: binding; details: compound 100 μM in LDAO buffer, with 5 μM mVDAC1
Outline: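 Recombinant mouse VDAC1 was expressed in E. coli M15, refolded from inclusion bodies into LDAO and purified by SEC. Test compound was used at 100 μM final in 20 mM Tris-HCl, 50 mM NaCl, 0.1% LDAO, pH 8.0, with or without 5 μM VDAC1. 19F spectra were taken at 298 K: 0.56 s acquisition, 1 s inter-scan delay, 256 scans, 2 Hz exponential broadening.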

Tumor (iCCA) organoids = assay: Organoid viability, CellTiter-Glo 3D; assay type: cell-based, human; details: 72 h; for EC50: Homo sapiens, read-out: EC50, iCCA-derived organoids growth
Outline: (§3)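 Organoids came from dissociated patient tumour (iCCA) or non-tumour biopsies, embedded in reduced-growth-factor BME droplets with expansion medium. After 3 days, test compound was added at graded concentrations in expansion medium with 0.02% Tween20 for 72 h. Viability was read by CellTiter-Glo 3D luminescence as % of DMSO-treated organoids, with ≥3 independent experiments. EC50 (tumour organoids) came from nonlinear regression.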

mVDAC1 N238R = mVDAC1 N238R (Mus musculus, UniProt Q60932, N251R); assay: Thermal denaturation; assay type: binding; details: small molecule 1 mM in DMF; mean ± SEM n=3
Outline: as §1

mVDAC1 N238F = mVDAC1 N238F (Mus musculus, UniProt Q60932, N251F); assay: Thermal denaturation; assay type: binding; details: small molecule 1 mM in DMF; mean ± SEM n=3
Outline: as §1

mVDAC1 R218Y = mVDAC1 R218Y (Mus musculus, UniProt Q60932, R231Y); assay: Thermal denaturation; assay type: binding; details: small molecule 1 mM in DMF; mean ± SEM n=3
Outline: as §1

mVDAC1 K236A [5] = target: T3, mVDAC1 K236A; assay: Fluorescence polarization NADH competition assay; assay type: binding; details: apparent KD, NADH 5 μM, protein 7 μM, mean ± SEM n=3
Outline: as §2

[6] = test system: iCCA patient-derived 2D cells; assay: MTT viability of patient-derived 2D cells; assay type: cell-based, human; details: 72 h exposure, 2μM
Outline: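 Primary 2D cells came from iCCA patient biopsies, with paired non-tumour cells as control. Cells were grown in DMEM/F-12 with 10% FBS and 1% pen/strep. They were seeded at 5.000 cells/well, treated 3 days later with test compound at 2 μM for 72 h, and scored by MTT absorbance. n = 3.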

mVDAC1 N238K [7] = target: T2, mVDAC1 N238K; assay: Thermal denaturation; assay type: binding; details: small molecule 1 mM in DMF; mean ± SEM n=3
Outline: as §1

non-tumor (NT) organoids = assay: Organoid viability, CellTiter-Glo 3D; assay type: cell-based, human; details: 72 h
Outline: as §3

mVDAC1 wild-type [8] = target: T1, mVDAC1 wild-type; assay: Fluorescence polarization, NADH binding to purified VDAC1; details: read-out: KD of NADH, VDAC1 wild-type; 5 μM NADH titrated with protein; Hill fit
Outline: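 NADH at 5 μM was titrated with increasing recombinant refolded mVDAC1 in 20 mM Tris, 50 mM NaCl, 0.1% LDAO, pH 8.0. NADH intrinsic fluorescence was read at ex 355 / em 460 nm. FP was computed from parallel and perpendicular intensities. KD came from a nonlinear Hill fit of FP against protein concentration, in triplicate.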

mVDAC1 N207R, sequence (Q60932 14-296 N220R): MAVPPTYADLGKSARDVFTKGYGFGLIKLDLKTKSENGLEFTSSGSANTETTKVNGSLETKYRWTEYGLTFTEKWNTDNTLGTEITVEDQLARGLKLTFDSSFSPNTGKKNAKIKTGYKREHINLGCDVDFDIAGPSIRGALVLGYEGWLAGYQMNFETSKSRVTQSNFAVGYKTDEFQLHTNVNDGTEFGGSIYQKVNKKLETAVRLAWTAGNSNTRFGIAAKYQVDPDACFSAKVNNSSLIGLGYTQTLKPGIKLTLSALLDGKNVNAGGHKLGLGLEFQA
mVDAC1 N238F, sequence (Q60932 14-296 N251F): as the sequence (Q60932 14-296 N220R) above, with R207N, N238F counted along it
T3 sequence (Q60932 14-296 K249A): as the sequence (Q60932 14-296 N220R) above, with R207N, K236A counted along it
mVDAC1 F18A, sequence (Q60932 14-296 F31A): as the sequence (Q60932 14-296 N220R) above, with F18A, R207N counted along it
mVDAC1, sequence (Q60932 14-296): as the sequence (Q60932 14-296 N220R) above, with R207N counted along it
T1 sequence (Q60932 14-296): as the sequence (Q60932 14-296 N220R) above, with R207N counted along it
mVDAC1 N238R, sequence (Q60932 14-296 N251R): as the sequence (Q60932 14-296 N220R) above, with R207N, N238R counted along it
mVDAC1 R218Y, sequence (Q60932 14-296 R231Y): as the sequence (Q60932 14-296 N220R) above, with R207N, R218Y counted along it
T2 sequence (Q60932 14-296 N251K): as the sequence (Q60932 14-296 N220R) above, with R207N, N238K counted along it

| SMILES | Inflection temperature T(i), N207R (mVDAC1 N207R) | Kd (mVDAC1 wild-type [1]) | Kd (mVDAC1 N238K [2]) | Temperature denaturation inflection point (Ti) shift (mVDAC1 wild-type [3]) | Inflection temperature T(i), WT (mVDAC1 wild-type [3]) | Inflection temperature T(i), K236A (mVDAC1 K236A [4]) | Inflection temperature T(i), F18A (mVDAC1 F18A) | EC50 (NIH-3T3) | 19F resonance change upon VDAC1 binding (mVDAC1) | effect on viability of iCCA organoids (Tumor (iCCA) organoids) | EC50 (Tumor (iCCA) organoids) | Inflection temperature T(i), N238R (mVDAC1 N238R) | Inflection temperature T(i), N238F (mVDAC1 N238F) | Inflection temperature T(i), R218Y (mVDAC1 R218Y) | Kd (mVDAC1 K236A [5]) | reduction in iCCA cell viability [6] | Inflection temperature T(i), N238K (mVDAC1 N238K [7]) | effect on viability of non-tumor organoids (non-tumor (NT) organoids) | Kd (mVDAC1 wild-type [8]) |
| --- | --- | --- | --- | --- | --- | --- | --- | --- | --- | --- | --- | --- | --- | --- | --- | --- | --- | --- | --- |
| CC(=O)N(c1nc(COC(=O)c2ccsc2)cs1)c1ccccc1F [VA-D10, [2-(N-acetyl-2-fluoroanilino)-1,3-thiazol-4-yl]methyl thiophene-3-carboxylate] | 62.9 ± 0.1 °C | 18.5 ± 0.2 µM | 10.7 ± 0.1 µM | +4.9 ± 0.1 °C | 60.5 ± 0.1 °C | 57.9 ± 0.1 °C | 57.3 ± 0.1 °C | 160 ± 4 µM | direct binding; also recorded: significantly move their chemical shifts | reduce cell viability of iCCA organoids in a dose-dependent manner | 25 ± 6 µM | 63.1 ± 0.1 °C | 63.3 ± 0.1 °C | 62.2 ± 0.2 °C | 28 ± 0.7 µM | about 50% | 64.4 ± 0.1 °C | – | – |
| O=C(CC(O)(c1nc2ccccc2s1)C(F)(F)F)c1cccc(Br)c1 (stereo not drawn) [VA-C1, 3-(1,3-benzothiazol-2-yl)-1-(3-bromophenyl)-4,4,4-trifluoro-3-hydroxybutan-1-one] | 63.2 ± 0.1 °C | 18.7 ± 0.3 µM | 15.2 ± 0.1 µM | +4.6 ± 0.1 °C | 60.2 ± 0.1 °C | 57.3 ± 0.1 °C | 58.0 ± 0.1 °C | 146 ± 3 µM | direct binding; also recorded: reduction and broadening of its peak | reduce cell viability of iCCA organoids in a dose-dependent manner | 15 ± 2 µM | 62.5 ± 0.1 °C | 64.0 ± 0.1 °C | 62.3 ± 0.1 °C | 26.4 ± 0.4 µM | about 50% | 64.0 ± 0.1 °C | – | – |
| Cc1ccc(C(=O)OCC(=O)N=c2sccn2Cc2ccccc2Cl)s1 [VA-C6, [2-[[3-[(2-chlorophenyl)methyl]-1,3-thiazol-2-ylidene]amino]-2-oxoethyl] 5-methylthiophene-2-carboxylate] | 63.0 ± 0.1 °C | 18.7 ± 0.6 µM | 14.9 ± 0.5 µM | +4.6 ± 0.1 °C | 60.2 ± 0.1 °C | 57.0 ± 0.1 °C | 58.1 ± 0.1 °C | 127 ± 4 µM | – | – | – | 61.8 ± 0.1 °C | 63.2 ± 0.1 °C | 61.6 ± 0.1 °C | 28.8 ± 0.2 µM | – | 63.8 ± 0.1 °C | – | – |
| Nc1ccn([C@@H]2O[C@H](CO)[C@@H](O)C2(F)F)c(=O)n1 [GMB, gemcitabine, reference compound] | – | – | – | – | – | – | – | – | – | significant efficacy | – | – | – | – | – | – | – | significant efficacy | – |
| O=C1C(=Cc2ccc(Cl)cc2)CSc2ccccc21 [VA-D11, 3-[(4-chlorophenyl)methylidene]thiochromen-4-one] | 62.9 ± 0.1 °C | 15.9 ± 0.7 µM | 13.1 ± 0.4 µM | +4.7 ± 0.1 °C | 60.2 ± 0.1 °C | 57.9 ± 0.1 °C | 57.2 ± 0.1 °C | 118 ± 3 µM | – | – | – | 63.1 ± 0.1 °C | 63.1 ± 0.1 °C | 62.3 ± 0.1 °C | 24.2 ± 0.6 µM | – | 64.5 ± 0.1 °C | – | – |
| NC(=O)C1=CN([C@@H]2O[C@H](COP(=O)(O)OP(=O)(O)OC[C@H]3O[C@@H](n4cnc5c(N)ncnc54)[C@H](O)[C@@H]3O)[C@@H](O)[C@H]2O)C=CC1 [NADH] | – | – | – | – | – | – | – | – | – | – | – | – | – | – | – | – | – | – | 6.8 ± 0.06 µM |

Reference: publication PMC11112339 (iScience, 2024)
